Assay results reported in ChEMBL document CHEMBL4251567 (Eur J Med Chem, 2018).

How the values were obtained:
U-937 [1] = assay: Cytotoxicity against human U937 cells assessed as decrease in cell viability after 44 hrs by MTT assay; type: functional, cell-based; details: Homo sapiens, U-937, 44 h
U-937 [2] = assay: Cytotoxicity against human U937 cells assessed as cell viability at 4 x 10^-3 M after 44 hrs by MTT assay relative to control; type: functional; details: U-937, 44 h, read-out: Activity
U-937 [3] = assay: Cytotoxicity against human U937 cells assessed as cell viability at 3 x 10^-3 M after 44 hrs by MTT assay relative to control; type: functional; details: U-937, 44 h, read-out: Activity
U-937 [4] = assay: Cytotoxicity against human U937 cells assessed as cell viability at 1 x 10^-3 M after 44 hrs by MTT assay relative to control; type: functional; details: U-937, 44 h, read-out: Activity
U-937 [5] = assay: Cytotoxicity against human U937 cells assessed as cell viability at 5 x 10^-4 M after 44 hrs by MTT assay relative to control; type: functional; details: U-937, 44 h, read-out: Activity
U-937 [6] = assay: Cytotoxicity against human U937 cells assessed as cell viability at 2.5 x 10^-4 M after 44 hrs by MTT assay relative to control; type: functional; details: U-937, 44 h, read-out: Activity
U-937 [7] = assay: Cytotoxicity against human U937 cells assessed as cell viability at 80 uM after 44 hrs by MTT assay relative to control; type: functional; details: U-937, 44 h, read-out: Activity
U-937 [8] = assay: Cytotoxicity against human U937 cells assessed as cell viability at 80 uM after 44 hrs in presence of PCI-34051 by MTT assay relative to control; type: functional; details: U-937, 44 h, read-out: Activity
U-937 [9] = assay: Cytotoxicity against human U937 cells assessed as cell viability at 5 x 10^-3 M after 44 hrs by MTT assay relative to control; type: functional; details: U-937, 44 h, read-out: Activity
U-937 [10] = assay: Cytotoxicity against human U937 cells assessed as cell viability at 2.5 x 10^-3 M after 44 hrs by MTT assay relative to control; type: functional; details: U-937, 44 h, read-out: Activity
U-937 [11] = assay: Cytotoxicity against human U937 cells assessed as cell viability at 1.25 x 10^-3 M after 44 hrs by MTT assay relative to control; type: functional; details: U-937, 44 h, read-out: Activity
U-937 [12] = assay: Cytotoxicity against human U937 cells assessed as cell viability at 200 uM after 44 hrs by MTT assay relative to control; type: functional; details: U-937, 44 h, read-out: Activity
U-937 [13] = assay: Cytotoxicity against human U937 cells assessed as cell viability at 200 uM after 44 hrs in presence of tubastatin by MTT assay relative to control; type: functional; details: U-937, 44 h, read-out: Activity
[14] = target: Histone deacetylase 1 (Homo sapiens) (UniProt Q13547); assay: Inhibition of HDAC1 in human HeLa-S3 cell lysates assessed as remaining activity at 8 x 10^-5 M preincubated for 15 mins followed by HDAC-Glo substrate addition measured after 30 to 40 mins by […] relative to control
[15] = target: Histone deacetylase 1 (Homo sapiens) (UniProt Q13547); assay: Inhibition of HDAC1 in human HeLa-S3 cell lysates assessed as remaining activity at 4 x 10^-5 M preincubated for 15 mins followed by HDAC-Glo substrate addition measured after 30 to 40 mins by […] relative to control
How it was run: (§1)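 HDAC1 was captured from HeLa-S3 lysate (100 μg/mL) onto wells precoated with anti-HDAC1 antibody (10 μg/mL, carbonate buffer pH 9.4) and milk-blocked, 1 h at 4 °C, then washed. Inhibitor in DMSO was added in HDAC-Glo buffer for 15 min at room temperature. HDAC-Glo reagent was added and luminescence read after 30-40 min. Concentrations are final. No-antibody background subtracted; % of DMSO control.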

[16] = target: Histone deacetylase 1 (Homo sapiens) (UniProt Q13547); assay: Inhibition of HDAC1 in human HeLa-S3 cell lysates assessed as remaining activity at 2 x 10^-5 M preincubated for 15 mins followed by HDAC-Glo substrate addition measured after 30 to 40 mins by […] relative to control; how it was run: as §1
[17] = target: Histone deacetylase 1 (Homo sapiens) (UniProt Q13547); assay: Inhibition of HDAC1 in human HeLa-S3 cell lysates assessed as remaining activity at 1 x 10^-5 M preincubated for 15 mins followed by HDAC-Glo substrate addition measured after 30 to 40 mins by fluorimetric method relative to control; how it was run: as §1
[18] = target: Histone deacetylase 2 (Homo sapiens) (UniProt Q92769); assay: Inhibition of HDAC2 in human HeLa-S3 cell lysates assessed as remaining activity at 8 x 10^-5 M preincubated for 15 mins followed by HDAC-Glo substrate addition measured after 30 to 40 mins by […] relative to control
How it was run: (§2)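 Same antibody-capture format as the other class I isoforms. HeLa-S3 lysate added at 100 μg/mL for HDAC1 and HDAC2, 1 h at 4 °C, then washed. Inhibitor in DMSO preincubated 15 min at RT; HDAC-Glo reagent added and luminescence read after 30-40 min. Concentrations are final. Signal corrected against a well without antibody; activity expressed as % of DMSO control.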

[19] = target: Histone deacetylase 2 (Homo sapiens) (UniProt Q92769); assay: Inhibition of HDAC2 in human HeLa-S3 cell lysates assessed as remaining activity at 4 x 10^-5 M preincubated for 15 mins followed by HDAC-Glo substrate addition measured after 30 to 40 mins by […] relative to control; how it was run: as §2
[20] = target: Histone deacetylase 2 (Homo sapiens) (UniProt Q92769); assay: Inhibition of HDAC2 in human HeLa-S3 cell lysates assessed as remaining activity at 2 x 10^-5 M preincubated for 15 mins followed by HDAC-Glo substrate addition measured after 30 to 40 mins by fluorimetric method relative to control; how it was run: as §2
[21] = target: Histone deacetylase 3 (Homo sapiens) (UniProt O15379); assay: Inhibition of HDAC3 in human HeLa-S3 cell lysates assessed as remaining activity at 8 x 10^-5 M preincubated for 15 mins followed by HDAC-Glo substrate addition measured after 30 to 40 mins by […] relative to control
How it was run: (§3)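 Antibody-capture (ELISA-type) assay: HDAC antibody coated in carbonate/bicarbonate buffer pH 9.4, wells blocked with 5% milk in TBST. HeLa-S3 lysate added at 1 mg/mL for HDAC3, 1 h at 4 °C, then washed. Inhibitor in DMSO preincubated 15 min at RT in HDAC-Glo buffer. HDAC-Glo reagent added, luminescence read after 30-40 min. Concentrations are final. Background = no-antibody well; activity given as % of DMSO control.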

[22] = target: Histone deacetylase 3 (Homo sapiens) (UniProt O15379); assay: Inhibition of HDAC3 in human HeLa-S3 cell lysates assessed as remaining activity at 4 x 10^-5 M preincubated for 15 mins followed by HDAC-Glo substrate addition measured after 30 to 40 mins by […] relative to control; how it was run: as §3
[23] = target: Histone deacetylase 3 (Homo sapiens) (UniProt O15379); assay: Inhibition of HDAC3 in human HeLa-S3 cell lysates assessed as remaining activity at 2 x 10^-5 M preincubated for 15 mins followed by HDAC-Glo substrate addition measured after 30 to 40 mins by […] relative to control; how it was run: as §3
[24] = target: Histone deacetylase 3 (Homo sapiens) (UniProt O15379); assay: Inhibition of HDAC3 in human HeLa-S3 cell lysates assessed as remaining activity at 1 x 10^-5 M preincubated for 15 mins followed by HDAC-Glo substrate addition measured after 30 to 40 mins by […] relative to control; how it was run: as §3
[25] = target: Histone deacetylase 1 (Homo sapiens) (UniProt Q13547); assay: Inhibition of HDAC1 in human HeLa-S3 cell lysates assessed as remaining activity at 5 x 10^-6 M preincubated for 15 mins followed by HDAC-Glo substrate addition measured after 30 to 40 mins by […] relative to control; how it was run: as §1
[26] = target: Histone deacetylase 2 (Homo sapiens) (UniProt Q92769); assay: Inhibition of HDAC2 in human HeLa-S3 cell lysates assessed as remaining activity at 5 x 10^-6 M preincubated for 15 mins followed by HDAC-Glo substrate addition measured after 30 to 40 mins by […] relative to control; how it was run: as §2
[27] = target: Histone deacetylase 3 (Homo sapiens) (UniProt O15379); assay: Inhibition of HDAC3 in human HeLa-S3 cell lysates assessed as remaining activity at 5 x 10^-6 M preincubated for 15 mins followed by HDAC-Glo substrate addition measured after 30 to 40 mins by […] relative to control; how it was run: as §3
[28] = target: T1, Protein deacetylase HDAC6 (Homo sapiens) (UniProt Q9UBN7); assay: Inhibition of HDAC6 in human HeLa-S3 cell lysates assessed as remaining activity at 1.25 x 10^-8 M preincubated for 15 mins followed by HDAC-Glo substrate addition measured after 30 to 40 mins by […] relative to control
T1 sequence (whole entry): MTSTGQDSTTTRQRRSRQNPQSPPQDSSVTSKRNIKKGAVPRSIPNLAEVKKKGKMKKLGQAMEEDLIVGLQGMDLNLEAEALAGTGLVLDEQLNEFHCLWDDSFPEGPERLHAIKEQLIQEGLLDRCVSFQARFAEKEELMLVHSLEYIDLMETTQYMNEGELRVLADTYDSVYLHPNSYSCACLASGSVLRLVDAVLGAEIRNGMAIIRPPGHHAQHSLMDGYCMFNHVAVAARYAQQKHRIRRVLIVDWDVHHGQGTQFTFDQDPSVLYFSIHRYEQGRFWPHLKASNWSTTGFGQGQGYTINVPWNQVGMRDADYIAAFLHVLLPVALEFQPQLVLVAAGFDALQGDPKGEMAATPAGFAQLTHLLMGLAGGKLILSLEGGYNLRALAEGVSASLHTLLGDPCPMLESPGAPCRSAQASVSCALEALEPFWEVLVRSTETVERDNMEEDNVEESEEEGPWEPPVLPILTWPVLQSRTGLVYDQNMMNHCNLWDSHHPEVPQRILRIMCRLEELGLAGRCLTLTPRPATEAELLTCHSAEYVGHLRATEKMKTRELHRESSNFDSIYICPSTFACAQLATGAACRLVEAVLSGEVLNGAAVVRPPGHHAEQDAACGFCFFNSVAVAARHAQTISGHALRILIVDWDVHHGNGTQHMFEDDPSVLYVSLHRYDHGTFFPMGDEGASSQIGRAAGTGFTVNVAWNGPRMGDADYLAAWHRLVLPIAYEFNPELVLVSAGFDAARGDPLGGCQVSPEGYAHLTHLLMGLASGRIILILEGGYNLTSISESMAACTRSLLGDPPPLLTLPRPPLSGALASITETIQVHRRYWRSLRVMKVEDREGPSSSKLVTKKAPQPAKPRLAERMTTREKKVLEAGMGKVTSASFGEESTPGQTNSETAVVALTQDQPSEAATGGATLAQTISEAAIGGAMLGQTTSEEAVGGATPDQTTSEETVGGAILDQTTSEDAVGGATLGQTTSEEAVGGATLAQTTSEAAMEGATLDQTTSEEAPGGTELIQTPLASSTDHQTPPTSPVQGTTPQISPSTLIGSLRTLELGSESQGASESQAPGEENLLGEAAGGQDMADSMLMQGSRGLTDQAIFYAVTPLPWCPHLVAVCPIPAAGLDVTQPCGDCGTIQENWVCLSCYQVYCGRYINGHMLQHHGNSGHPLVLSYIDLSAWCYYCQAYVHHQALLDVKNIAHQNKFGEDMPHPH
How it was run: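 HDAC6 captured on an anti-HDAC6 antibody-coated plate (2 μg/mL, pH 9.4 carbonate buffer, milk-blocked). HeLa-S3 lysate loaded at 1 mg/mL, 1 h at 4 °C, then washed. 15 min RT preincubation with inhibitor in DMSO; HDAC-Glo reagent added, luminescence read at 30-40 min. Concentrations are final. Background = no-antibody well; values are % activity versus DMSO control.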

Sequence of Histone deacetylase 2 (Homo sapiens) (Q92769 whole entry, canonical isoform): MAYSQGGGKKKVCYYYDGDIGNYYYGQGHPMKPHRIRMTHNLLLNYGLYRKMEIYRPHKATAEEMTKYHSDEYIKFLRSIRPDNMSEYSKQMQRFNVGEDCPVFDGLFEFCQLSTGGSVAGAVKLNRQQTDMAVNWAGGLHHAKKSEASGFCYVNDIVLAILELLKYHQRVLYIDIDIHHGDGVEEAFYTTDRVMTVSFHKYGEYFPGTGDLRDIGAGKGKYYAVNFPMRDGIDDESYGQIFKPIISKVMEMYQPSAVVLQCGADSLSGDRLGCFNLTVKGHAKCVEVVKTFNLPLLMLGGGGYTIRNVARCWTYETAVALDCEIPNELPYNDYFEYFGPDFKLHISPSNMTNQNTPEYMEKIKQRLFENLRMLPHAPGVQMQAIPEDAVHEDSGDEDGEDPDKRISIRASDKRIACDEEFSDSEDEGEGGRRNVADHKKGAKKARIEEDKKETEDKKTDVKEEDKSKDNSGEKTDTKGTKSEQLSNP
Sequence of Histone deacetylase 3 (Homo sapiens) (O15379 whole entry): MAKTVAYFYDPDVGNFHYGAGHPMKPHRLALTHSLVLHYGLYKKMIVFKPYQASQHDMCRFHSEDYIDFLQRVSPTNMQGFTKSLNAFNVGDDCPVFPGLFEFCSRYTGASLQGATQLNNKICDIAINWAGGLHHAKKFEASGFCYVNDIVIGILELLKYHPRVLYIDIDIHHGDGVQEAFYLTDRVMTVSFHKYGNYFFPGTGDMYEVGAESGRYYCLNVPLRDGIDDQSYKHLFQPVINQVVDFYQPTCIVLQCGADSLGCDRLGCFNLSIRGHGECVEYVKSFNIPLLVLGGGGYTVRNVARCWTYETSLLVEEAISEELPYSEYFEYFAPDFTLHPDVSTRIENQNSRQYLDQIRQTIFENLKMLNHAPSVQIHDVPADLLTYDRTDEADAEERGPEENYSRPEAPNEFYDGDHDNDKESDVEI
Sequence of Histone deacetylase 1 (Homo sapiens) (Q13547 whole entry): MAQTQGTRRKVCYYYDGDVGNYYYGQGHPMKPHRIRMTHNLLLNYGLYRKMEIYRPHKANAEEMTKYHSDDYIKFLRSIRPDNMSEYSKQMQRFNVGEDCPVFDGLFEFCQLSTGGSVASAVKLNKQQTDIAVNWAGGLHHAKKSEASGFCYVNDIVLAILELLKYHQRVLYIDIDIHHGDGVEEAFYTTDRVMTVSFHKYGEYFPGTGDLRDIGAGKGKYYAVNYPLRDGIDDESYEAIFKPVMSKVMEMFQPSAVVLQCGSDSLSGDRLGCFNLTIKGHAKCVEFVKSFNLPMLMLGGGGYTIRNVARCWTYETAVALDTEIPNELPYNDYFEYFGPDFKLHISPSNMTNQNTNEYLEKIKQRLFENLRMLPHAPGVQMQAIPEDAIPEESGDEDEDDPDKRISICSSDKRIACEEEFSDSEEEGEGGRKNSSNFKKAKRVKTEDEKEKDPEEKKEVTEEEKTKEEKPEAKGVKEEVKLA

CN1CCc2c(c3ccccc3n2Cc2ccc(C(=O)NO)cc2)C1 [TUBASTATIN A]
EC50 (U-937 [1]): 83 µM | viability at 4000 µM (U-937 [2]): 17% | viability at 3000 µM (U-937 [3]): 19% | viability at 1000 µM (U-937 [4]): 38% | viability at 500 µM (U-937 [5]): 68% | viability at 250 µM (U-937 [6]): 82% | viability at 80 µM (U-937 [7]): 44% | viability at 80 µM (U-937 [8]): 13%

COc1ccc(Cn2ccc3ccc(C(=O)NO)cc32)cc1
EC50 (U-937 [1]): 210 µM | viability at 5000 µM (U-937 [9]): 9% | viability at 2500 µM (U-937 [10]): 50% | viability at 1250 µM (U-937 [11]): 71% | viability at 500 µM (U-937 [5]): 85% | viability at 200 µM (U-937 [12]): 62% | viability at 200 µM (U-937 [13]): 13%

O=C(CC[C@@H](CCCC(=O)Nc1ccccc1)Cc1ccccc1)NO
Activity [14]: 24% | Activity [15]: 38% | Activity [16]: 53% | Activity [17]: 72% | Activity [18]: 29% | Activity [19]: 43% | Activity [20]: 71% | Activity [21]: 25% | Activity [22]: 39% | Activity [23]: 54% | Activity [24]: 77% | Activity [25]: 88% | Activity [26]: 96% | Activity [27]: 89% | Activity [28]: 67%
